From ChEMBL document CHEMBL1671826, “Effect of Inhibiting Histone Deacetylase with Short-Chain Carboxylic Acids and Their Hydroxamic Acid Analogs on Vertebrate Development and Neuronal Chromatin” (ACS Med Chem Lett, 2011)
Activity calls are given as the source filed them. No cut-off for these calls is given here.

Experiments:
[1] = target: Histone deacetylase 5 (Homo sapiens, UniProt Q9UQL6); assay: Inhibition of human recombinant HDAC5
Method in brief: (§1)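 Recombinant HDAC isoforms incubated with acetyl-lysine tripeptide–AMC substrate (mimics histone H4 K12), or trifluoroacetyl-lysine-AMC for class IIa enzymes, each substrate at its Km; trypsin cleavage of deacetylated product releases fluorescent AMC. IC50 from two experiments in duplicate, mean ± SD.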

[2] = target: T1, Protein deacetylase HDAC6 (Homo sapiens) (UniProt Q9UBN7); assay: Inhibition of HDAC6 in human HeLa cells assessed as acetylation of tubulin after 24 hrs by immunofluorescence assay; assay type: cell-based
T1 sequence (whole entry): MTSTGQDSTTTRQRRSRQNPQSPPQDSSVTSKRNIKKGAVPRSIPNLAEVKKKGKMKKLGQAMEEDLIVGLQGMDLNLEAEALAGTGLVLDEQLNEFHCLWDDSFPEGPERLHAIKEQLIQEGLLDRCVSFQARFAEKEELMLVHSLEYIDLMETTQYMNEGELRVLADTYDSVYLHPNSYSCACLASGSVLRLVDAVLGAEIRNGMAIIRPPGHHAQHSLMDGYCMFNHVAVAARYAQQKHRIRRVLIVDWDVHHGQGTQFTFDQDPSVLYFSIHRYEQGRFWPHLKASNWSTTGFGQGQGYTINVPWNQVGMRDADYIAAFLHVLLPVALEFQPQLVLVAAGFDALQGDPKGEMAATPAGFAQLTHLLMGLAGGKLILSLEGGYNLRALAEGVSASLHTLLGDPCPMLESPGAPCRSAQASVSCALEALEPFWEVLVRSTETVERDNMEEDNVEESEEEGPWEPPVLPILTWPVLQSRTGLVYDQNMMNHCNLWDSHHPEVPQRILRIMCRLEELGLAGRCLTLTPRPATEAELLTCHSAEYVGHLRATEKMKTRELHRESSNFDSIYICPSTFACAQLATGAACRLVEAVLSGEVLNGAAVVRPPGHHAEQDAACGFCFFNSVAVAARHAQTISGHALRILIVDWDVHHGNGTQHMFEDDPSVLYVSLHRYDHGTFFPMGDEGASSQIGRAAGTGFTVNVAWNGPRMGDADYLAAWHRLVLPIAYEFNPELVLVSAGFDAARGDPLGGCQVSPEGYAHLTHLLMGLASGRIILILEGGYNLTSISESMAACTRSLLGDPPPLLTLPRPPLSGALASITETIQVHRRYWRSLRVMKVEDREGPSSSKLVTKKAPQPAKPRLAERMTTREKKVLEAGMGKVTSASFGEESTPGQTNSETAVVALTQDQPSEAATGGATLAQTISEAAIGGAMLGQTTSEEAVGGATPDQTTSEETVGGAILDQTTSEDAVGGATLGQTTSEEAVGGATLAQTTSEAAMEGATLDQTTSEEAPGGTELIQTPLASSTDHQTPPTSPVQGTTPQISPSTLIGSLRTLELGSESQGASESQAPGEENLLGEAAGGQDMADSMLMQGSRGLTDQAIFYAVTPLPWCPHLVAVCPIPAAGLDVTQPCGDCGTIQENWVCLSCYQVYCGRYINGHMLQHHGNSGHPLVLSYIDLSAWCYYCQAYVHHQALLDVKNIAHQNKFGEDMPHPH
Method in brief: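 HeLa cells treated 24 h at the indicated doses; tubulin acetylation quantified by immunofluorescence.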

[3] = target: Histone deacetylase 4 (Homo sapiens, UniProt P56524); assay: Inhibition of human recombinant HDAC4; method in brief: as §1
Chain of Histone deacetylase 4 (P56524 whole entry): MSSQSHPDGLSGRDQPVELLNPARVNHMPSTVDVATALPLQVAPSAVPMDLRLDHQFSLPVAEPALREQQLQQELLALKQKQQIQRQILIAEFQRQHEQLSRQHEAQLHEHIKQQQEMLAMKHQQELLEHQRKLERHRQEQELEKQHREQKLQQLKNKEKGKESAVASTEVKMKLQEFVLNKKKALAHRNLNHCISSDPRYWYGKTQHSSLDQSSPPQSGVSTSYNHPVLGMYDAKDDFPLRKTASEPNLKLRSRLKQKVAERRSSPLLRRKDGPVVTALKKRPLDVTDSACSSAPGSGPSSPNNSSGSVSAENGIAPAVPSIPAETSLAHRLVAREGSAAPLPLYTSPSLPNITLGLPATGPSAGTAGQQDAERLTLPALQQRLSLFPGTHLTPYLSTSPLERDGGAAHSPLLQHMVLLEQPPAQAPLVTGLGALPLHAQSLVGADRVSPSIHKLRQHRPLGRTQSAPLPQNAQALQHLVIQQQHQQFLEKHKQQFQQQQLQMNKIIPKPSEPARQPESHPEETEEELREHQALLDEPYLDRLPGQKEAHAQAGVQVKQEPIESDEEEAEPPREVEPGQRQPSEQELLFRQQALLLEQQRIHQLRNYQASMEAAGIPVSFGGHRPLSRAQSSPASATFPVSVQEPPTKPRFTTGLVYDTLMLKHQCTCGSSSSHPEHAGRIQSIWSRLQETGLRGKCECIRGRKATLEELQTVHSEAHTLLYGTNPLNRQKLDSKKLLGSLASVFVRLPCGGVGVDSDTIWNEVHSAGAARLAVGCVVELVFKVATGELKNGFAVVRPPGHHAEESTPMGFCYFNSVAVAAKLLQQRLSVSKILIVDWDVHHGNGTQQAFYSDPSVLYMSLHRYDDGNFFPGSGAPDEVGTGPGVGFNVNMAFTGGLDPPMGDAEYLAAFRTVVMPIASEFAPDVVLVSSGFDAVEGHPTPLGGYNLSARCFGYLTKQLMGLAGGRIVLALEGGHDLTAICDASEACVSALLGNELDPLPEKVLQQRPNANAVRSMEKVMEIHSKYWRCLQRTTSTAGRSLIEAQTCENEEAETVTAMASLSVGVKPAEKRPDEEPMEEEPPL

[4] = target: T2, Histone deacetylase 7 (Homo sapiens, UniProt Q8WUI4); assay: Inhibition of human recombinant HDAC7
T2 sequence (Q8WUI4 whole entry): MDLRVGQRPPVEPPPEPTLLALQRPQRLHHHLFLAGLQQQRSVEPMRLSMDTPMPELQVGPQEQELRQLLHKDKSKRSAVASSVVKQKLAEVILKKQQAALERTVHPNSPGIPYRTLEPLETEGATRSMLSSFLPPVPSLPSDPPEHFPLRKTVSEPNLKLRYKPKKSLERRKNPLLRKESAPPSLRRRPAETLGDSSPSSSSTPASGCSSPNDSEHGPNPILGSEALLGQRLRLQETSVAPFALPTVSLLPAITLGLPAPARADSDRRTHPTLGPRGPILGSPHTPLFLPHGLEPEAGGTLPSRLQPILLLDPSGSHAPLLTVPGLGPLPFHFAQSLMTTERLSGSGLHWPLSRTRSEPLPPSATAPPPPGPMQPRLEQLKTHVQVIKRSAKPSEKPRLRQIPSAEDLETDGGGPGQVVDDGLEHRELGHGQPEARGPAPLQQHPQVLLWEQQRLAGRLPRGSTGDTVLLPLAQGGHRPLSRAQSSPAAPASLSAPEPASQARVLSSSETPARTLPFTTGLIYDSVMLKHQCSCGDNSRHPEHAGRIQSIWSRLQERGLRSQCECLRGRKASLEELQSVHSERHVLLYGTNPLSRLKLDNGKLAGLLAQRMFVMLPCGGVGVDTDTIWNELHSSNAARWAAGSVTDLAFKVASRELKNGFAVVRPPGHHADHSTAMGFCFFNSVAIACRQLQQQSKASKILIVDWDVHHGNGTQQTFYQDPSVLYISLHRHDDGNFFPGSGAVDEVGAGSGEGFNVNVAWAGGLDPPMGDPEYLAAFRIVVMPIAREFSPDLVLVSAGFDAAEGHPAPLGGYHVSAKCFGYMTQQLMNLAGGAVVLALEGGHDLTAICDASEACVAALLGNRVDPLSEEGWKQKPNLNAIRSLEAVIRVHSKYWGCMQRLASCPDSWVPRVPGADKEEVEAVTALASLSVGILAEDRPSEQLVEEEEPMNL

[5] = target: T3, Histone deacetylase 8 (Homo sapiens, UniProt Q9BY41); assay: Inhibition of human recombinant HDAC8; method in brief: as §1
T3 sequence (Q9BY41 whole entry): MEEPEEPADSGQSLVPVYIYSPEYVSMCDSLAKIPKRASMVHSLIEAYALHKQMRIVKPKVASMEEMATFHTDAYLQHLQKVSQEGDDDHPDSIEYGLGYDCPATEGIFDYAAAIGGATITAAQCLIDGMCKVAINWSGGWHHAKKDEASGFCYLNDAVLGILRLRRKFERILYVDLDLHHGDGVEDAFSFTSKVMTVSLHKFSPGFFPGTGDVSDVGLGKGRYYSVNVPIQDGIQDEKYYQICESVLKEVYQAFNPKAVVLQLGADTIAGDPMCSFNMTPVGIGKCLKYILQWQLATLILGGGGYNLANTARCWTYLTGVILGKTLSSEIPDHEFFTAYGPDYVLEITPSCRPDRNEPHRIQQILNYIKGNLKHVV

[6] = species: Mus musculus; assay: Inhibition of HDAC in mouse primary forebrain neurons assessed as acetylation of histone H3 lysine 9 at 92.5 uM after 24 hrs by immunofluorescence assay
[7] = target: T4, Protein deacetylase HDAC6 (Mus musculus) (UniProt Q9Z2V5); assay: Inhibition of HDAC6 in mouse primary forebrain neurons assessed as acetylation of tubulin at 92.5 uM after 24 hrs by immunofluorescence assay
T4 sequence (whole entry): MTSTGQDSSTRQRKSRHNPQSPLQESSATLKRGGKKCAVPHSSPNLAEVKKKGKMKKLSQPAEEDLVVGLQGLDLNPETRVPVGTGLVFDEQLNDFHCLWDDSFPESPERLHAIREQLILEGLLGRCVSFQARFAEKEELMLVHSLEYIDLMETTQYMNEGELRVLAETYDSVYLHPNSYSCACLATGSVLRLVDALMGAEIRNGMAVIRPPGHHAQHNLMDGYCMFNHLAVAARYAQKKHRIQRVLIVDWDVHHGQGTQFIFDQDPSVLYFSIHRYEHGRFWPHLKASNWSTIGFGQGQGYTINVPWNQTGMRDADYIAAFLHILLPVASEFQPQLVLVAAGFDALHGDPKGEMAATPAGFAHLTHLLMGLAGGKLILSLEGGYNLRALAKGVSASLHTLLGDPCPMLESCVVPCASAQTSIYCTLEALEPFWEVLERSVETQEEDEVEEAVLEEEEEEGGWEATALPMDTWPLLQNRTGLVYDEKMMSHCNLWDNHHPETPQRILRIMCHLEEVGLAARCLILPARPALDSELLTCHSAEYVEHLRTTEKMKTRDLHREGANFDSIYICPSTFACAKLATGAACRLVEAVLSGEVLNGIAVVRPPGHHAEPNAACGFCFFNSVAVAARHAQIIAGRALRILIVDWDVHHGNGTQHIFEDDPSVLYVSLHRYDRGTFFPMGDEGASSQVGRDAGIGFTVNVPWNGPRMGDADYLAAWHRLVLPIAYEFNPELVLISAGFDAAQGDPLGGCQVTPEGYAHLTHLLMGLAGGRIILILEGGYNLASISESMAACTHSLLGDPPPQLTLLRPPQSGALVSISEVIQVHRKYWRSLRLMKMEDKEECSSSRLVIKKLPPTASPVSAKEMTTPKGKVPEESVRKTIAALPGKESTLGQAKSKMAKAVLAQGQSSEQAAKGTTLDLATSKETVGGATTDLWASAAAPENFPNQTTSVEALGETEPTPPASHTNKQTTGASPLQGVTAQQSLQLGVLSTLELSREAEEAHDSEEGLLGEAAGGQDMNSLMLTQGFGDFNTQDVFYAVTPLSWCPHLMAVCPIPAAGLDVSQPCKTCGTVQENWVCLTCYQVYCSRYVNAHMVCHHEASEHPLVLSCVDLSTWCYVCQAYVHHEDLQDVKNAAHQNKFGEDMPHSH
Method in brief: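 Primary mouse forebrain cultures treated 24 h at a single concentration; tubulin acetylation measured by immunofluorescence.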

[8] = target: Histone deacetylase 9 (Homo sapiens, UniProt Q9UKV0); assay: Inhibition of human recombinant HDAC9; method in brief: as §1
Chain of Histone deacetylase 9 (Q9UKV0 whole entry): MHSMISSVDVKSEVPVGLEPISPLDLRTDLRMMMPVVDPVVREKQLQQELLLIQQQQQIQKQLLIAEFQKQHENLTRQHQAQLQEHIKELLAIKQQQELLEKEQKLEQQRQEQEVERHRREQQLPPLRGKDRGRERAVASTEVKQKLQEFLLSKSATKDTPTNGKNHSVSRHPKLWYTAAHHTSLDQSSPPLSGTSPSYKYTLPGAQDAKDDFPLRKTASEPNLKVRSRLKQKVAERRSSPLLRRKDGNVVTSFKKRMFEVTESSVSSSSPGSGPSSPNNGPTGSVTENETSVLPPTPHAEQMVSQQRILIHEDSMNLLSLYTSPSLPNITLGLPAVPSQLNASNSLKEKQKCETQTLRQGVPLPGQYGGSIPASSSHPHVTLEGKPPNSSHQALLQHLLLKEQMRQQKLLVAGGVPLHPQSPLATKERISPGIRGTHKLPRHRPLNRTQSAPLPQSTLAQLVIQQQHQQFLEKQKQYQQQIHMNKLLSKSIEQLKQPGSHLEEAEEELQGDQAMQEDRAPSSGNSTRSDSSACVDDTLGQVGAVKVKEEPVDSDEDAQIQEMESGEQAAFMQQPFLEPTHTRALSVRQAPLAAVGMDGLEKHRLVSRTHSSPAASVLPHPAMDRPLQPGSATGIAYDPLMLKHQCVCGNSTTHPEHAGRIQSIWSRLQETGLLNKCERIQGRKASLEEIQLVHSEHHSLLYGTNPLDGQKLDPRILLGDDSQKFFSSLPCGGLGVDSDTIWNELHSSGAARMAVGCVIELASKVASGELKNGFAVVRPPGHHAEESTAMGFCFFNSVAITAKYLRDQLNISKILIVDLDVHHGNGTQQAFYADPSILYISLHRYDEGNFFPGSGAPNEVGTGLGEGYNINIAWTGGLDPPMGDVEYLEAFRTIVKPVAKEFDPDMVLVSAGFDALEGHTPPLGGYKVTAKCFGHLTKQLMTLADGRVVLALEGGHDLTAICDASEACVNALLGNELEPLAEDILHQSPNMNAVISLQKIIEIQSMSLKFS

[9] = target: T5, Protein deacetylase HDAC6 (Homo sapiens, UniProt Q9UBN7); assay: Inhibition of human recombinant HDAC6; method in brief: as §1
T5 sequence (Q9UBN7 whole entry): T1 sequence (whole entry)

[10] = target: Histone deacetylase 3 (Homo sapiens, UniProt O15379); assay: Inhibition of human recombinant HDAC3; method in brief: as §1
Chain of Histone deacetylase 3 (O15379 whole entry): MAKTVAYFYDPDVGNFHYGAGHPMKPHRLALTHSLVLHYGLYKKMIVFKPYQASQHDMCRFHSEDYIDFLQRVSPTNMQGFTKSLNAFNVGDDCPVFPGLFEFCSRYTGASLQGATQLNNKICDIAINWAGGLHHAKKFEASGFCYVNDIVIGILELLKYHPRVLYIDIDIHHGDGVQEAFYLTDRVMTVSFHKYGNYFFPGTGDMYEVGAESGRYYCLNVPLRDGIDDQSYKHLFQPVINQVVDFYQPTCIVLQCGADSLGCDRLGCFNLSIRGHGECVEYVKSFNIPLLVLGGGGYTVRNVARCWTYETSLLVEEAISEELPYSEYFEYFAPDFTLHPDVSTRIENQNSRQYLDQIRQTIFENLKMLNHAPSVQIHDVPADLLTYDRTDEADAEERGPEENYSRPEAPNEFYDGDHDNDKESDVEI

[11] = target: Histone deacetylase 1 (Homo sapiens, UniProt Q13547); assay: Inhibition of human recombinant HDAC1; method in brief: as §1
Chain of Histone deacetylase 1 (Q13547 whole entry): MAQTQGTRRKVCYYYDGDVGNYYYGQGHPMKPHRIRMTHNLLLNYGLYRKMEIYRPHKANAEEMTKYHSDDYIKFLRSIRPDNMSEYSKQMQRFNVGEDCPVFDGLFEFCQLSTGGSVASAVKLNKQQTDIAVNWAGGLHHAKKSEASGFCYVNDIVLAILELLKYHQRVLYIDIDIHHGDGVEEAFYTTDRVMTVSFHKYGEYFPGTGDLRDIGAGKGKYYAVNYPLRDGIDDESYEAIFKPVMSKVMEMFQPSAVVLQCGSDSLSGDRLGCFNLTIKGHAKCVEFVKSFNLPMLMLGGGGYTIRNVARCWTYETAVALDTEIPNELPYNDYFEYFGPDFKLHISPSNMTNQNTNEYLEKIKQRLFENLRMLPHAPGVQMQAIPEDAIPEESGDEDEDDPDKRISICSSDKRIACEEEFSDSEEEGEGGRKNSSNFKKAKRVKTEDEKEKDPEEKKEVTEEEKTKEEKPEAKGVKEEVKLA

[12] = target: Histone deacetylase 2 (Homo sapiens, UniProt Q92769); assay: Inhibition of human recombinant HDAC2; method in brief: as §1
Chain of Histone deacetylase 2 (Q92769 whole entry): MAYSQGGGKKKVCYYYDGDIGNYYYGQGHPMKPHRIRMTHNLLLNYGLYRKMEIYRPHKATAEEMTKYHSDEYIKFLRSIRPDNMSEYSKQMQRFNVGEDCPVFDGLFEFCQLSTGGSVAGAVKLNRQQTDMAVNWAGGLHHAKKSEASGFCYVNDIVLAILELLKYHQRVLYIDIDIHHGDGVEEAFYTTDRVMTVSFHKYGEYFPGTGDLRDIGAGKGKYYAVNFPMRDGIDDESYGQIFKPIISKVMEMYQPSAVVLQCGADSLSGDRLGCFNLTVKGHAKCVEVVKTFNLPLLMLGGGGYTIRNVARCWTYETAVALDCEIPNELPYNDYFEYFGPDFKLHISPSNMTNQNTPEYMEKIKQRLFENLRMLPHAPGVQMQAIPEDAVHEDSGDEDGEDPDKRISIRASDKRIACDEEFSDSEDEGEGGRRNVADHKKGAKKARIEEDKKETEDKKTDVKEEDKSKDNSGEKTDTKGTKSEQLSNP

[13] = species: Xenopus laevis; assay: Induction of developmental deffects in frog embryos assessed as shortening of anterior-posterior axis at 2 mM after 18 hrs; assay type: organism-based; conditions: in vivo, 2000 µM
Method in brief: (§2)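 Xenopus laevis embryos exposed in the whole-organism development assay at 2 mM and scored morphologically for loss of anterior structures, shortened anterior–posterior axis, and heart looping and pigment defects; compared with untreated embryos.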

[14] = species: Xenopus laevis; assay: Induction of developmental deffects in frog embryos assessed as heart looping and pigment deffects at 2 mM after 18 hrs; assay type: organism-based; conditions: in vivo, 2000 µM; method in brief: as §2
[15] = species: Xenopus laevis; assay: Induction of developmental deffects in frog embryos assessed as loss of anterior structures at 2 mM after 18 hrs; assay type: organism-based; conditions: in vivo, 2000 µM; method in brief: as §2
[16] = species: Xenopus laevis; assay: Induction of tubulin acetylation in frog embryos at 2 mM after 18 hrs Western blotting
Method in brief: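 Frog embryos treated from stage 18 (end of neurulation) through tailbud stages (32) for 18 h at the indicated concentrations; acetylated tubulin detected by Western blot.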

[17] = species: Xenopus laevis; assay: Induction of histone H3 acetylation in frog embryos at 2 mM after 2 hrs Western blotting
Method in brief: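 Frog embryos treated from completion of neurulation (stage 18) into tailbud stages for 2 h at the indicated concentrations; histone acetylation read by Western blot.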

Chain of Histone deacetylase 5 (Q9UQL6 whole entry, canonical isoform): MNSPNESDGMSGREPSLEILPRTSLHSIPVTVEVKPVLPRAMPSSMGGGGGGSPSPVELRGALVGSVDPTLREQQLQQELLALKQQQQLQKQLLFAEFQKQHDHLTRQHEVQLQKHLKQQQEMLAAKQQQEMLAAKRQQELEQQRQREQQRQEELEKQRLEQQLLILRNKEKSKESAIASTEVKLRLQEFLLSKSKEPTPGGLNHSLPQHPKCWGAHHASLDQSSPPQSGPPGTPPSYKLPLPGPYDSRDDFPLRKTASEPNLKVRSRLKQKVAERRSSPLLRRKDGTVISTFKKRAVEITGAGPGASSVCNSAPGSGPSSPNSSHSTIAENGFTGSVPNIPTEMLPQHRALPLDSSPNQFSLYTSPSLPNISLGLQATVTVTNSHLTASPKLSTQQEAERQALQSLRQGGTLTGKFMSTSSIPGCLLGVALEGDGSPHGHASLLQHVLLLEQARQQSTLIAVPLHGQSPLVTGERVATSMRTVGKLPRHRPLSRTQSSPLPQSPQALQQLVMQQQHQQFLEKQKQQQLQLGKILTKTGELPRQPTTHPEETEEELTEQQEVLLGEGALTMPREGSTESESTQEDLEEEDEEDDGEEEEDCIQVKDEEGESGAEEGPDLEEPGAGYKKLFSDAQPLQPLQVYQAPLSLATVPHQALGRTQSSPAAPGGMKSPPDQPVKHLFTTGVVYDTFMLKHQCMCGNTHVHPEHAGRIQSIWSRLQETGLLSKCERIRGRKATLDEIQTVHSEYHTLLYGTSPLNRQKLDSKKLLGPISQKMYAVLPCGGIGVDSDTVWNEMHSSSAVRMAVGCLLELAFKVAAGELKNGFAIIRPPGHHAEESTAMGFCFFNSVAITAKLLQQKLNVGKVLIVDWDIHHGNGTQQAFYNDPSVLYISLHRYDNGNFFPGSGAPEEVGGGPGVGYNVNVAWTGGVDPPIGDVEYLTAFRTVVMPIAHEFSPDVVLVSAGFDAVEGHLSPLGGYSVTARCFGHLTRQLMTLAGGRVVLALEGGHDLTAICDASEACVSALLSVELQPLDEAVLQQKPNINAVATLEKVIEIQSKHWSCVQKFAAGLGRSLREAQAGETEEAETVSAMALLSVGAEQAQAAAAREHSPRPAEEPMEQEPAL

For O=C(O)CCCc1ccccc1, the IC50 [1] was over 2000 µM, the inhibition [2] was “inactive” and the IC50 [3] was over 2000 µM. For the same molecule, the IC50 [4] was over 2000 µM, the IC50 [5] was 93 µM and the inhibition [6] was “inactive”. For the same molecule, the inhibition [7] was “Active” and the IC50 [8] was over 2000 µM.
CCCC(=O)O [BUTYRIC ACID] was tested, and the IC50 [1] was over 2000 µM, the inhibition [2] was “inactive” and the IC50 [3] was over 2000 µM. The IC50 [4] was over 2000 µM, the IC50 [5] was 15 µM and the inhibition [6] was “inactive”. It also gave an IC50 [9] of over 2000 µM, an IC50 [10] of 9 µM and an IC50 [11] of 16 µM. It also gave an IC50 [12] of 12 µM and an IC50 [8] of over 2000 µM.
For CCCC(=O)NO [BUTYRYLHYDROXAMIC ACID], the IC50 [1] was 360 µM, the inhibition [2] was “Active” and the IC50 [3] was over 2000 µM. The IC50 [4] was over 1000 µM, the IC50 [5] was 26 µM and the inhibition [6] was “Active”. The IC50 [9] was 2 µM, the IC50 [10] was 10 µM and the IC50 [11] was 7 µM. It also gave an IC50 [12] of 9 µM and an IC50 [8] of over 2000 µM.
O=C(CCCc1ccccc1)NO [PHENYLBUTYRYLHYDROXAMIC ACID] was tested, and the IC50 [1] was 25 µM, the inhibition [2] was “Active” and the IC50 [3] was 140 µM. For the same molecule, the IC50 [5] was 4 µM, the inhibition [6] was “Active” and the IC50 [9] was 0.5 µM. For the same molecule, the IC50 [12] was 0.6 µM and the IC50 [8] was 430 µM.
In the case of CCCC(CCC)C(=O)O [VALPROIC ACID], the Activity [13] is reported as “Toxic”, the IC50 [1] is reported as over 2000 µM and the inhibition [2] is reported as “inactive”. The Activity [14] was “Toxic”, the IC50 [3] was over 2000 µM and the Activity [15] was “Toxic”. For the same molecule, the IC50 [4] was over 2000 µM, the inhibition [6] was “inactive” and the IC50 [9] was over 2000 µM. It also gave an IC50 [11] of 39 µM and an IC50 [8] of over 2000 µM.
With CCCC(CCC)C(=O)NO [VALPROPYLHYDROXAMIC ACID] the Activity [13] was “Non-toxic”, the Activity [16] was “Active” and the IC50 [1] was 37 µM. For the same molecule, the inhibition [2] was “Active”, the Activity [14] was “Non-toxic” and the IC50 [3] was 170 µM. For the same molecule, the Activity [15] was “Non-toxic”, the IC50 [5] was 39 µM and the inhibition [6] was “inactive”. For the same molecule, the Activity [17] was “inactive”, the inhibition [7] was “Active” and the IC50 [9] was 16 µM. The IC50 [10] was 340 µM, the IC50 [11] was 560 µM and the IC50 [12] was 680 µM. It also gave an IC50 [8] of 91 µM.
